The record followed here is ChEMBL document CHEMBL4376859, “Prodrugs for nitroreductase-based cancer therapy-3: Antitumor activity of the novel dinitroaniline prodrugs/Ssap-NtrB enzyme suicide gene system: Synthesis, in vitro and in silico evaluation in prostate cancer” (Eur J Med Chem, 2020).

In series [1] the test system is PC-3. Kind of series: Cytotoxicity against human PC3 cells assessed as cell viability at 9 to 150 uM after 48 hrs by MTT assay relative to control. Type of series: functional. An outline of the steps:
(§1)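 Hep3B hepatoma, PC-3 prostate cancer and HUVEC (healthy control) cells were exposed to nitro compounds at 150, 75, 38, 19 and 9 µM for 24 h and 48 h. Viability was read by MTT assay, and IC50 values were derived from the growth inhibition curves.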

In series [2] the test system is PC-3. Kind of series: Cytotoxicity against human PC3 cells assessed as cell viability at 9 to 150 uM after 24 hrs by MTT assay relative to control. Format: functional. In a few lines: as §1
The target of series [3] is T1, Putative nitroreductase (Staphylococcus saprophyticus subsp. saprophyticus (strain ATCC 15305 / DSM20229 / NCIMB 8711 / NCTC 7292 / S-41), UniProt Q4A0P1).
T1 sequence (Q4A0P1 whole entry): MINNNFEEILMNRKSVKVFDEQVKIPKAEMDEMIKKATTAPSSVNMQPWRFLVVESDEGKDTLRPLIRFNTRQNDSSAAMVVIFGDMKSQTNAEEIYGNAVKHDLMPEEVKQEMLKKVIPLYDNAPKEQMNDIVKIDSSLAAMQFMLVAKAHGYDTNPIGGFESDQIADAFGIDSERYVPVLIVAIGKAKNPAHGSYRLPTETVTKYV
The experiment in a line: Substrate activity at Staphylococcus saprophyticus nitroreductase expressed in Escherichia coli BL21 (DE3) assessed as retention time by HPLC analysis. Type of series: ADME.

A short description of series [4]: Cytotoxicity against human HUVEC cells assessed as cell viability at 9 to 150 uM after 24 hrs by MTT assay relative to control. Format: cell-based. As to conditions: read-out: Activity. In a few lines: as §1
In series [5] the test system is PC-3. Kind of series: Cytotoxicity against human PC3 cells […] Staphylococcus saprophyticus nitroreductase NtrB assessed as reduction in cell viability in presence of NADH as cofactor after 48 hrs by SRB assay. As to conditions: PC-3, 48 h. Type of series: functional, cell-based. In a few lines: (§2)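 Compounds were reduced outside the cells by purified His-tag (Ni column) Ssap-NtrB. The reaction mix held 600 µM NADH and compound (150, 39, 9 µM, or 180, 18, 1.8 nM) and was applied to PC-3 cells. Controls were compound alone in 25 mM Tris/HCl pH 7.5, and enzyme alone at 31 µg/mL. After 48 h, SRB absorbance was read at 492 nm and converted to % viability.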

The subject of series [6] is Hep 3B2. The experiment in a line: Cytotoxicity against human Hep3B cells assessed as cell viability at 9 to 150 uM after 48 hrs by MTT assay relative to control. Format: functional. An outline of the steps:
as §1

A short description of series [7]: Cytotoxicity against human HUVEC cells assessed as cell viability at 9 to 150 uM after 48 hrs by MTT assay relative to control. Type of series: cell-based. As to conditions: read-out: Activity. In a few lines:
as §1

In series [8] the target is T1, Putative nitroreductase. The experiment in a line: Substrate activity at Staphylococcus saprophyticus nitroreductase NtrB assessed as Kcat/Km using NADPH as cofactor in Tris-Cl buffer at pH 7.5 by HPLC analysis relative to CB1954/NfsB. Type of series: ADME.
Series [9] has as its system Hep 3B2. The experiment in a line: Cytotoxicity against human Hep3B cells assessed as cell viability at 9 to 150 uM after 24 hrs by MTT assay relative to control. Format: functional. In a few lines:
as §1

Series [10] deals with PC-3. The experiment in a line: Cytotoxicity against human PC3 cells assessed as reduction in cell viability after 48 hrs by SRB assay. Format: functional, cell-based. An outline of the steps: as §2
For series [11], the system named is PC-3. The experiment in a line: Cytotoxicity against human PC3 cells assessed as cell viability after 24 hrs by MTT assay. Format: functional, cell-based. As to conditions: Homo sapiens, PC-3, 24 h; read-out: IC50. In a few lines: as §1
A further series concerns HUVEC. The experiment in a line: Cytotoxicity against human HUVEC cells assessed as cell viability after 24 hrs by MTT assay. Format: cell-based. Conditions: Homo sapiens, HUVEC. An outline of the steps: as §1
For series [12], the target named is T1, Putative nitroreductase. Kind of series: Substrate activity at Staphylococcus saprophyticus nitroreductase NtrB assessed as enzyme specific activity using NADH as cofactor in Tris-Cl buffer at pH 7.5 by HPLC analysis. Format: ADME.
Series [13] relates to Hep 3B2. The experiment in a line: Cytotoxicity against human Hep3B cells assessed as cell viability after 24 hrs by MTT assay. Format: functional, cell-based. An outline of the steps:
as §1

The target of series [14] is T2, Oxygen-insensitive NAD(P)H nitroreductase (Escherichia coli K-12, UniProt P38489).
T2 sequence (P38489 whole entry): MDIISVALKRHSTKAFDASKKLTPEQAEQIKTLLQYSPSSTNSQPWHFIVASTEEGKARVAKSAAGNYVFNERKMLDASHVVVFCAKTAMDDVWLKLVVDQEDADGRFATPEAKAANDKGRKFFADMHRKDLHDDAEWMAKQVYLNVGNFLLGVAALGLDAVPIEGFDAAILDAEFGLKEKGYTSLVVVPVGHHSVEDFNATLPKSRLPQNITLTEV
The experiment in a line: Substrate activity at Escherichia coli nitroreductase nfsB assessed as Kcat using NADH as cofactor in Tris-Cl buffer at pH 7.5 by spectrophotometric method. Format: ADME.

For series [15], the target named is T2, Oxygen-insensitive NAD(P)H nitroreductase. The experiment in a line: Substrate activity at Escherichia coli nitroreductase nfsB assessed as Km using NADH as cofactor in Tris-Cl buffer at pH 7.5 by spectrophotometric method based Michaelis-Menten plot analysis. Type of series: ADME.
The target is the same in series [16]. Kind of series: Substrate activity at Escherichia coli nitroreductase nfsB assessed as ratio of Kcat/Km using NADH as cofactor in Tris-Cl buffer at pH 7.5 by spectrophotometric method based Michaelis-Menten plot analysis. Type of series: ADME.
A short description of series [17]: Substrate activity at Escherichia coli nitroreductase nfsA assessed as ratio of Kcat/Km using NADPH as cofactor in Tris-Cl buffer at pH 7.5 by spectrophotometric method based Michaelis-Menten plot analysis relative to CB1954/NfsB.
The nature of series [18]: Substrate activity at Escherichia coli nitroreductase nfsA assessed as ratio of Kcat/Km using NADPH as cofactor in Tris-Cl buffer at pH 7.5 by spectrophotometry based Michaelis-Menten plot analysis. Format: ADME.
The nature of series [19]: Substrate activity at Escherichia coli nitroreductase nfsA assessed as Kcat using NADPH as cofactor in Tris-Cl buffer at pH 7.5 by spectrophotometric method. Format: ADME.
Series [20] deals with T2, Oxygen-insensitive NAD(P)H nitroreductase. Kind of series: Substrate activity at Escherichia coli nitroreductase nfsB assessed as ratio of Kcat/Km using NADH as cofactor in Tris-Cl buffer at pH 7.5 by spectrophotometric method based Michaelis-Menten plot analysis relative to CB1954/NfsB. Type of series: ADME.
For the next series, the system named is nitroreductase nfsA. Kind of series: Substrate activity at Escherichia coli nitroreductase nfsA assessed as Km using NADPH as cofactor in Tris-Cl buffer at pH 7.5 by spectrophotometry based Michaelis-Menten plot analysis. Type of series: ADME. Conditions: Escherichia coli nitroreductase nfsA enzyme.
Substrate in series [21]: O=[N+]([O-])c1ccc(Nc2ccc3ccccc3c2)c([N+](=O)[O-])c1
The experiment in a line: Substrate activity at Staphylococcus saprophyticus nitroreductase NtrB assessed as Km using NADPH as cofactor in Tris-Cl buffer at pH 7.5 by HPLC analysis. Type of series: ADME.

Substrate in series [22]: CCC(=O)Nc1cc(N2CCOCC2)c([N+](=O)[O-])cc1[N+](=O)[O-]
Kind of series: (§3) Substrate activity at Staphylococcus saprophyticus nitroreductase NtrB assessed as Km using NADH as cofactor in Tris-Cl buffer at pH 7.5 by HPLC analysis. Format: ADME.

Substrate in series [23]: O=C(CC(F)(F)F)Nc1cc(N2CCOCC2)c([N+](=O)[O-])cc1[N+](=O)[O-]
Described as §3. Format: ADME.

Substrate in series [24]: O=[N+]([O-])c1ccc(N2CCOCC2)c([N+](=O)[O-])c1
Described as §3. Format: ADME.

Substrate in series [25]: Nc1ccccc1Nc1ccc([N+](=O)[O-])cc1[N+](=O)[O-]
The description is as §3. Format: ADME.

Substrate in series [26]: O=[N+]([O-])c1ccc(N2CCCCC2)c([N+](=O)[O-])c1
The series is described as §3. Type of series: ADME.

Substrate in series [27]: O=[N+]([O-])c1cc([N+](=O)[O-])c(Nc2ccc(S(=O)(=O)O)cc2)cc1Nc1ccc(S(=O)(=O)O)cc1
Described as §3. Format: ADME.

Active and inactive are the calls of the source. The rule behind the calls is not given here.

`O=[N+]([O-])c1ccc(Nc2ccc3ccccc3c2)c([N+](=O)[O-])c1`: the Activity in the series with PC-3 [1] is recorded as above 80%; in the series with PC-3 [2], 51 - 80%; in the series on Hep 3B2 [6], 51 - 80%; with Hep 3B2 [9], 51 - 80%. Also, the Retention_time on Putative nitroreductase [3] is 20.13 min. The viability at 24 h, up to 150 µM in series [4] is above 80%. The concentration for half-maximal inhibition (IC50) with PC-3 [5] was found to be 5.07 µM. Moreover, in [7], the viability at 48 h, up to 150 µM was above 80%. The “fold change (FC)” value at Putative nitroreductase [8] stood at 1.48. The result in the series with PC-3 [10] was inactive.

Turning to `O=[N+]([O-])c1cc([N+](=O)[O-])c(Nc2ccc(Cl)cc2)cc1Nc1ccc(Cl)cc1`, the figures for the IC50 in the series with PC-3 [11] and in the series with HUVEC were 150 µM and 86.5 µM, respectively. Moreover, the Activity is recorded as 51 - 80% with PC-3 [1], 5.77 U/mg at Putative nitroreductase [12], 51 - 80% in the series with Hep 3B2 [6] and 51 - 80% in the series on Hep 3B2 [9]. Moreover, the Retention_time on Putative nitroreductase [3] is given as 35 min. For the same molecule, in series [7], the viability at 48 h, up to 150 µM lay in the range of 51 to 80%.

For `CC(C)CC(=O)Nc1cc(N2CCOCC2)c([N+](=O)[O-])cc1[N+](=O)[O-]`, at Putative nitroreductase [3], the Retention_time was found to be 24.16 min. Also, the viability at 24 h, up to 150 µM in series [4] fell in the range of 51 to 80%. The Activity with Hep 3B2 [6] is 51 - 80%. For the same molecule, in series [7], the viability at 48 h, up to 150 µM lay within 51 to 80%. For the same molecule, the concentration for half-maximal inhibition (IC50) in the series on Hep 3B2 [13] came to 150 µM.

On to `CS(=O)(=O)OCCN(CCBr)c1c(C(=O)NCCO)cc([N+](=O)[O-])cc1[N+](=O)[O-]`, for which the Kcat in [14] was 60 s⁻¹; in series [19], 12 s⁻¹. For the same molecule, the Km in [15] was determined as 4500 µM; with nitroreductase nfsA it was 100 µM. Moreover, the Kcat/Km in series [16] came to 13000 M⁻¹ s⁻¹; in [18], 120000 M⁻¹ s⁻¹. In addition, the figures for the “fold change (FC)” value in series [17] and in [20] were 21.43 and 2.32, respectively.

B1: Putative nitroreductase (Staphylococcus saprophyticus subsp. saprophyticus ATCC 15305 = NCTC 7292) (protein)
chain: MINNNFEEILMNRKSVKVFDEQVKIPKAEMDEMIKKATTAPSSVNMQPWRFLVVESDEGKDTLRPLIRFNTRQNDSSAAMVVIFGDMKSQTNAEEIYGNAVKHDLMPEEVKQEMLKKVIPLYDNAPKEQMNDIVKIDSSLAAMQFMLVAKAHGYDTNPIGGFESDQIADAFGIDSERYVPVLIVAIGKAKNPAHGSYRLPTETVTKYV
Take B1: the Km was 15.7 µM in series [21]; 14 µM in series [22]; 9.95 µM in series [23]; 444 µM in [24]; 137 µM in series [25]; 104 µM in series [26]. Further, the Michaelis-Menten constant (Km) in series [27] turned out to be 255 µM. Further, the kcat in series [21] came to 0.1 s⁻¹; in series [22] it was 0.37 s⁻¹; in series [23], 0.234 s⁻¹; in series [24], 3.1 s⁻¹; in [25], 0.315 s⁻¹; in series [26], 0.404 s⁻¹. Also, the catalytic constant (kcat) in [27] worked out at 3.4 s⁻¹. Moreover, the kcat/Km was 8270 M⁻¹ s⁻¹ in series [21]; 26500 M⁻¹ s⁻¹ in [22]; 26500 M⁻¹ s⁻¹ in [23]; 6970 M⁻¹ s⁻¹ in series [24]; 2300 M⁻¹ s⁻¹ in series [25]; 3900 M⁻¹ s⁻¹ in series [26]. Further, the kcat/Km in series [27] stood at 13300 M⁻¹ s⁻¹.
